The text below walks through data of article PMC6148399 (SLAS discovery : advancing life sciences R & D, 2018).

One test deals with IP6K1 (Homo sapiens, UniProt Q92551). The conditions noted are these: cited from earlier work.
The target in a further test is T1, human IP6K2 (Homo sapiens, UniProt Q9UHH9).
T1 sequence (Q9UHH9 1-426): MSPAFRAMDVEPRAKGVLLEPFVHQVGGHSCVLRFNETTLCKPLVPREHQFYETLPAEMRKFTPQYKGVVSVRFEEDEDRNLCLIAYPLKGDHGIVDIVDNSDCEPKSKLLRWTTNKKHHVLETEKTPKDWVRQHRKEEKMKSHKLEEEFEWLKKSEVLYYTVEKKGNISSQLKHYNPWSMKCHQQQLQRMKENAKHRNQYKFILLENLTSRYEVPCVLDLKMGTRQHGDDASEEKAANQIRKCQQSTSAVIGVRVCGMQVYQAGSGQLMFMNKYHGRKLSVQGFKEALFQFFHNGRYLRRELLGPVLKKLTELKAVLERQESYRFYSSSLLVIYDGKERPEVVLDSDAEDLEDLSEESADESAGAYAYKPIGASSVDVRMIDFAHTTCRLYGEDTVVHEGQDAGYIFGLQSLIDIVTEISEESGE
The test is described as follows: IP6K2 TR-FRET assay for ADP detection. The test is classed as biochemical. As to conditions: read-out: IC50 for IP6K2; TR-FRET Adapta, 400 nM IP6K2, 10 µM ATP, 10 µM InsP6. A digest of the protocol:
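Buffer: 50 mM HEPES pH 7.5, 0.01% Brij-35, 10 mM MgCl2, 1 mM EGTA. Test compound (3-fold, 10-point dilutions) preincubated 10–20 min at room temperature with enzyme, then ATP/InsP6 added; 30 min reaction. Detection: 2 nM Eu-anti-ADP antibody, 12 nM ADP tracer, 10 mM EDTA (final), 30 min. 665/615 nm ratio; inhibition scaled DMSO-only (0%) to no-enzyme (100%); ~20% ATP turnover.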

SMILES strings stand for the structures.

IP6K1, sequence (Q92551 whole entry, species assumed): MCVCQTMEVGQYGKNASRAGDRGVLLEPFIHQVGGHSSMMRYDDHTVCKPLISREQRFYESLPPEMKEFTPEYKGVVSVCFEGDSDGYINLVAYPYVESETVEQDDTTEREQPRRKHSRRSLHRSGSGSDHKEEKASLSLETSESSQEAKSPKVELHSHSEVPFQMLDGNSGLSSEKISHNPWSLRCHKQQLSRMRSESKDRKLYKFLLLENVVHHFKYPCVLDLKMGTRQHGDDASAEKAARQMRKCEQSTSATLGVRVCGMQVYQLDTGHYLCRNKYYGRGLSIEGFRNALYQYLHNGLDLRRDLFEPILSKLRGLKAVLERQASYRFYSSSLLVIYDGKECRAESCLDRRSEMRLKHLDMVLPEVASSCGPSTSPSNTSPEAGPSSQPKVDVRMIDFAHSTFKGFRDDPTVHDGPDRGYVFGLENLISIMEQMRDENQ

In the case of `O=[N+]([O-])c1ccc(CNc2nc(NCc3cccc(C(F)(F)F)c3)nc3nc[nH]c23)cc1` [TNP, N2-(m-(trifluoromethyl)benzyl) N6-(p-nitrobenzyl)purine], the 50% inhibitory concentration (IC50) on IP6K1 (read-out: IC50 previously reported for IP6K1) is 430 nM; at human IP6K2 it was 7360 nM. At IP6K1 (read-out: Ki previously reported for IP6K1), the Ki is 240 nM.
